Assay results from ChEMBL document CHEMBL1151849, “Antioxidant hydroquinones substituted by beta-1,6-linked oligosaccharides in wheat germ” (J Nat Prod, 2009).
The source made the active and inactive calls. The calls are words filed in the database; no cut-off is given here.

What was measured:
[1] = Antioxidant activity assessed as trolox equivalents of ABTS radical scavenging activity by TEAC assay; assay type: functional
Summary of the method: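 ABTS radical cation generated from 7 mM ABTS plus 2.5 mM K2S2O8 in water, kept dark at room temperature 16-18 h, then diluted in aqueous 50% EtOH to A734 0.70 ± 0.02. 10.0, 20.0 or 30.0 µL of 1.00 mM aqueous compound added to 2.00 mL radical solution. A734 decrease recorded from 15 s to 5 min. Calibration curves compared with Trolox, expressed as mM Trolox equivalent to 1 mM compound.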

[2] = tested on: Radical scavenging activity; assay: Antioxidant activity assessed as ABTS radical cation scavenging activity by TEAC assay
Nucleic Acid = assay: Protection against H2O2-induced DNA damaging activity of pBR322 assessed as induction of single stranded breaks by gel electrophoresis; conditions: Escherichia coli
Summary of the method: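 pBR322 plasmid (100 ng) incubated 1 h at 37 °C in 100 mM sodium phosphate pH 7.4 with 0.3% H2O2 and 30, 100, 300 ng or 1 µg compound. Reaction volume was 12 µL. Analysed on a 0.7% agarose gel run 1.5 h at 80 V, stained with 0.5 µg/mL ethidium bromide for 15 min, then imaged under UV.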

Compound	Activity [1]	Activity [2]	Activity (Nucleic Acid)
COc1cc(O[C@@H]2O[C@H](CO[C@@H]3O[C@H](CO[C@@H]4O[C@H](CO)[C@@H](O)[C@H](O)[C@H]4O)[C@@H](O)[C@H](O)[C@H]3O)[C@@H](O)[C@H](O)[C@H]2O)cc(OC)c1O	0.8	Active	–
COc1cc(O[C@@H]2O[C@H](CO[C@@H]3O[C@H](CO[C@@H]4O[C@H](CO)[C@@H](O)[C@H](O)[C@H]4O)[C@@H](O)[C@H](O)[C@H]3O)[C@@H](O)[C@H](O)[C@H]2O)ccc1O	0.97	Active	Dose-dependent effect
COc1cc(O[C@@H]2O[C@H](CO[C@@H]3O[C@H](CO[C@@H]4O[C@H](CO[C@@H]5O[C@H](CO)[C@@H](O)[C@H](O)[C@H]5O)[C@@H](O)[C@H](O)[C@H]4O)[C@@H](O)[C@H](O)[C@H]3O)[C@@H](O)[C@H](O)[C@H]2O)ccc1O	0.88	Active	–
COc1cc(O)ccc1O[C@@H]1O[C@H](CO[C@@H]2O[C@H](CO[C@@H]3O[C@H](CO)[C@@H](O)[C@H](O)[C@H]3O)[C@@H](O)[C@H](O)[C@H]2O)[C@@H](O)[C@H](O)[C@H]1O	1.76	–	–
COc1cc(O[C@@H]2O[C@H](CO[C@@H]3O[C@H](CO)[C@@H](O)[C@H](O)[C@H]3O)[C@@H](O)[C@H](O)[C@H]2O)cc(OC)c1O	0.85	Active	–
COc1cc(O[C@@H]2O[C@H](CO[C@@H]3O[C@H](CO)[C@@H](O)[C@H](O)[C@H]3O)[C@@H](O)[C@H](O)[C@H]2O)ccc1O	0.94	Active	–
OC[C@H]1O[C@@H](OC[C@H]2O[C@@H](OC[C@H]3O[C@@H](Oc4ccc(O)cc4)[C@H](O)[C@@H](O)[C@@H]3O)[C@H](O)[C@@H](O)[C@@H]2O)[C@H](O)[C@@H](O)[C@@H]1O	1.12	–	–
